Activity calls are given as the source filed them.
Legend:
[1] = biological target: T1, Adrenergic receptor alpha-1 (Rattus norvegicus, UniProt P15823+P23944+P43140); test: Displacement of [3H]prazosin from alpha1 adrenoceptor in rat cerebral cortex after 30 mins by microbeta scintillation counting; format: tissue-based
T1 sequence (P15823 whole entry): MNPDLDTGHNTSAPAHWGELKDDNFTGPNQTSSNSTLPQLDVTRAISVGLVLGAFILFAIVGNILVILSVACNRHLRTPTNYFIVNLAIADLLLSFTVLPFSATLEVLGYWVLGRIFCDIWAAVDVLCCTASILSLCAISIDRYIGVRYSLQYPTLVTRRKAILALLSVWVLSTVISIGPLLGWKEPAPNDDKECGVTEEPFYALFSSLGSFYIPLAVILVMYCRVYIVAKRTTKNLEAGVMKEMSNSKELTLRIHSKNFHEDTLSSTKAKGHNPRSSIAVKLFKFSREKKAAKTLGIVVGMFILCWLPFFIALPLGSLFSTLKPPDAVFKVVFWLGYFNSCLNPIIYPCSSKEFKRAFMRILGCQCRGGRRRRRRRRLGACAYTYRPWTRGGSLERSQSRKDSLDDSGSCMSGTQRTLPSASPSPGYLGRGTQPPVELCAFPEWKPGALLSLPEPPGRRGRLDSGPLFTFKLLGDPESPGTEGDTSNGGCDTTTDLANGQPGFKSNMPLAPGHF
T1 sequence (P23944 whole entry): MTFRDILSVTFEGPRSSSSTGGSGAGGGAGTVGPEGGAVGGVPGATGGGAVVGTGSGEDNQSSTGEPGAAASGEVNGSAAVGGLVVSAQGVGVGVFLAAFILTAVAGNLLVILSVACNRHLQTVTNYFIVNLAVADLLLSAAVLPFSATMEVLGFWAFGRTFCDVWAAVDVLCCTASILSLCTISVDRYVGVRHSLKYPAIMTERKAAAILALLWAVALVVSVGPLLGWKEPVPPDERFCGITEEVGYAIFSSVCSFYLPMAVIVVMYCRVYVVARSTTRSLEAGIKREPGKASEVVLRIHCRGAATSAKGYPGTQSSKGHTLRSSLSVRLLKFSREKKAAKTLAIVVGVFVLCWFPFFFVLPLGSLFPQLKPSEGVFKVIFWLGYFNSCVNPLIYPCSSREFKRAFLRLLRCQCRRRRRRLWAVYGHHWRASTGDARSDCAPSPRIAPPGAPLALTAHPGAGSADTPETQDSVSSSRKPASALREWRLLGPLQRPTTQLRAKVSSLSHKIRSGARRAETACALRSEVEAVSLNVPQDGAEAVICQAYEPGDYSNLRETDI
T1 sequence (P43140 whole entry): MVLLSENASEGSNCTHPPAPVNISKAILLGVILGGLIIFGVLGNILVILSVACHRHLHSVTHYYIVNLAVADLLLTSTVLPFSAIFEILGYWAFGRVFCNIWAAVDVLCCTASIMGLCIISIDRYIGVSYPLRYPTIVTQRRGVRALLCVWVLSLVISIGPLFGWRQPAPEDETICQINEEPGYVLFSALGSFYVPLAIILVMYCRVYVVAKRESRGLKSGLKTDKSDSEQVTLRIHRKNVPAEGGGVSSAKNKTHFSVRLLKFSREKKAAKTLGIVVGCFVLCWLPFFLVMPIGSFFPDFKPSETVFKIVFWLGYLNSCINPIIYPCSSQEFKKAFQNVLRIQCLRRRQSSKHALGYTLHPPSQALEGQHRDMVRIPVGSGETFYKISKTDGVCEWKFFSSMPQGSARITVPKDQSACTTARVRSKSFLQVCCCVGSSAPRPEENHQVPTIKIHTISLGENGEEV
Outline: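 Rat cerebral cortex homogenised in ice-cold 50 mM Tris-HCl (pH 7.6 at 25 °C), washed twice at 20000×g and resuspended at 10 mg wet weight/ml. Incubated with [3H]prazosin (19.5 Ci/mmol) and test compound for 30 min at 25 °C. Nonspecific binding defined with 10 µM phentolamine. GF/B filtration, scintillation counting, three-parameter logistic competition fit.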

Rattus norvegicus [2] = test: Cardiotoxicity in Wistar rat assessed as effect on P-Q interval at 10 mg/kg, iv after 1 min; format: toxicity, organism-based; parameters: dose 10 mg/kg, route intravenous; details: in vivo
Outline: (§1)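 Male Wistar rats (180–250 g), anaesthetised with thiopental 60 mg/kg ip. Standard lead II ECG recorded at 50 mm/s just before dosing and at 1, 5 and 15 min after. Heart rate and P–Q, Q–T and QRS intervals were read. n=6 per group, mean ± SEM, one-way ANOVA.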

Rattus norvegicus [3] = test: Antiarrhythmic activity in dosed Wistar rat assessed as protection against barium chloride-induced fibrillation administered 15 mins prior to barium chloride-challenge; format: functional, Heart
Outline: (§2)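 Szekeres model in male Wistar rats. Activity is gradual disappearance of arrhythmia with restored sinus rhythm; protection against disturbances and death scored. Groups of 6 animals.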

Rattus norvegicus [4] = test: Antiarrhythmic activity in Wistar rat assessed as effect on heart beat at 10 mg/kg, iv after 1 min; format: functional; outline: as §1
Rattus norvegicus [5] = test: Antiarrhythmic activity in Wistar rat assessed as effect on heart beat at 10 mg/kg, iv after 15 mins; format: functional; outline: as §1
Rattus norvegicus [6] = test: Cardiotoxicity in Wistar rat assessed as effect on Q-T interval at 10 mg/kg, iv after 15 mins; format: toxicity, organism-based; parameters: dose 10 mg/kg, route intravenous; details: in vivo, 0.25 h; outline: as §1
Rattus norvegicus [7] = test: Antiarrhythmic activity in iv dosed Wistar rat assessed as protection against barium chloride-induced extrasystoles administered 15 mins prior to barium chloride-challenge; format: functional, Heart; outline: as §2
Rattus norvegicus [8] = test: Cardiotoxicity in Wistar rat assessed as effect on QRS interval at 10 mg/kg, iv after 1 min; format: toxicity, organism-based; parameters: dose 10 mg/kg, route intravenous; details: in vivo; outline: as §1
Rattus norvegicus [9] = test: Cardiotoxicity in Wistar rat assessed as effect on P-Q interval at 10 mg/kg, iv after 15 mins; format: toxicity, organism-based; parameters: dose 10 mg/kg, route intravenous; details: in vivo, 0.25 h; outline: as §1
Rattus norvegicus [10] = test: Cardiotoxicity in Wistar rat assessed as effect on QRS interval at 10 mg/kg, iv after 5 mins; format: toxicity, organism-based; parameters: dose 10 mg/kg, route intravenous; details: in vivo; outline: as §1
Rattus norvegicus [11] = test: Cardiotoxicity in Wistar rat assessed as effect on P-Q interval at 10 mg/kg, iv after 5 mins; format: toxicity, organism-based; parameters: dose 10 mg/kg, route intravenous; details: in vivo; outline: as §1
Rattus norvegicus [12] = test: Cardiotoxicity in Wistar rat assessed as effect on QRS interval at 10 mg/kg, iv after 15 mins; format: toxicity, organism-based; parameters: dose 10 mg/kg, route intravenous; details: in vivo, 0.25 h; outline: as §1
Rattus norvegicus [13] = test: Cardiotoxicity in Wistar rat assessed as effect on Q-T interval at 10 mg/kg, iv after 5 mins; format: toxicity, organism-based; parameters: dose 10 mg/kg, route intravenous; details: in vivo; outline: as §1
Rattus norvegicus [14] = test: Antiarrhythmic activity in Wistar rat assessed as effect on heart beat at 10 mg/kg, iv after 5 mins; format: functional; outline: as §1
Rattus norvegicus [15] = test: Cardiotoxicity in Wistar rat assessed as effect on Q-T interval at 10 mg/kg, iv after 1 min; format: toxicity, organism-based; parameters: dose 10 mg/kg, route intravenous; details: in vivo; outline: as §1
Rattus norvegicus [16] = test: Antiarrhythmic activity in iv dosed barium chloride-induced Wistar rat arrhythmia model assessed as protection against mortality administered 15 mins prior to barium chloride-challenge; format: functional; details: Heart
Outline: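 Male Wistar rats (180–250 g), groups of 6. Activity criterion: gradual disappearance of arrhythmia and restoration of sinus rhythm; protection against heart disturbances and death scored.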

Rattus norvegicus [17] = test: Hypotensive activity in normotensive Wistar rat assessed as decrease in diastolic blood pressure at 2.5 to 10 mg/kg, iv at 1 min; format: organism-based, Artery; parameters: dose 2.5-10 mg/kg, route intravenous; details: in vivo
Outline: (§3)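 Right carotid artery cannulated with heparin-saline-filled tubing for blood pressure recording. After 5 min stabilisation, compound injected iv into the caudal vein (2.5–10 mg/kg, 1 ml/kg). Systolic and diastolic pressure followed for 60 min. n=6 per group, mean ± SEM, one-way ANOVA.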

Rattus norvegicus [18] = test: Hypotensive activity in normotensive Wistar rat assessed as decrease in diastolic blood pressure at 2.5 to 10 mg/kg, iv after 1 min measured up to 60 mins; format: organism-based, Artery; parameters: dose 2.5-10 mg/kg, route intravenous; details: in vivo; outline: as §3
Rattus norvegicus [19] = test: Hypotensive activity in normotensive Wistar rat assessed as decrease in systolic blood pressure at 2.5 to 10 mg/kg, iv after 1 min measured up to 60 mins; format: organism-based, Artery; parameters: dose 2.5-10 mg/kg, route intravenous; details: in vivo; outline: as §3
Rattus norvegicus [20] = test: Hypotensive activity in normotensive Wistar rat assessed as decrease in systolic blood pressure at 2.5 to 10 mg/kg, iv at 1 min; format: organism-based, Artery; parameters: dose 2.5-10 mg/kg, route intravenous; details: in vivo; outline: as §3

Ki [1] [nM]	pKi [1]	Compound	Activity (Rattus norvegicus [2]) [ms]	Activity (Rattus norvegicus [4]) [min⁻¹]	Activity (Rattus norvegicus [5]) [min⁻¹]	Activity (Rattus norvegicus [6]) [ms]	Activity (Rattus norvegicus [8]) [ms]	Activity (Rattus norvegicus [9]) [ms]	Activity (Rattus norvegicus [10]) [ms]	Activity (Rattus norvegicus [11]) [ms]	Activity (Rattus norvegicus [12]) [ms]	Activity (Rattus norvegicus [13]) [ms]	Activity (Rattus norvegicus [14]) [min⁻¹]	Activity (Rattus norvegicus [15]) [ms]	Activity (Rattus norvegicus [17])	Activity (Rattus norvegicus [18])	Activity (Rattus norvegicus [19])	Activity (Rattus norvegicus [20])	also measured
412.9	6.38	COc1ccccc1N1CCN(CCCN2C(=O)N(C)C(=O)C2(c2ccccc2)c2ccccc2)CC1.Cl																	
401.2	6.4	CCOc1ccccc1N1CCN(CCCN2C(=O)N(C(C)C(=O)OC)C(=O)C2(c2ccccc2)c2ccccc2)CC1.Cl (stereo unspecified)																	
		C=CC(C(=O)OC)N1C(=O)N(CC(O)CN2CCN(c3ccccc3OC)CC2)C(c2ccccc2)(c2ccccc2)C1=O.Cl (racemic)	56	261	291	71	25	56	23	57	25	78	294	82					Activity (Rattus norvegicus [3]; Heart): inactive; Activity (Rattus norvegicus [7]; Heart): inactive; Activity (Rattus norvegicus [16]): inactive
542.3	6.27	CN1C(=O)N(CC(O)CN2CCN(c3ccccc3)CC2)C(c2ccccc2)(c2ccccc2)C1=O.Cl (racemic)	66	270	263	74	23	59	20	59	18	79	260	109	Toxic	Non-toxic	Non-toxic	Toxic	
3300	5.48	COC(=O)CN1C(=O)N(CC(O)CN2CCN(c3ccccc3F)CC2)C(c2ccccc2)(c2ccccc2)C1=O.Cl (racemic)	66	284	281	71	17	58	17	61	15	82	256	86	Toxic	Non-toxic	Non-toxic	Toxic	

Compound	Ki [1] [nM]	pKi [1]	Activity (Rattus norvegicus [2]) [ms]	Activity (Rattus norvegicus [4]) [min⁻¹]	Activity (Rattus norvegicus [5]) [min⁻¹]	Activity (Rattus norvegicus [6]) [ms]	Activity (Rattus norvegicus [8]) [ms]	Activity (Rattus norvegicus [9]) [ms]	Activity (Rattus norvegicus [10]) [ms]	Activity (Rattus norvegicus [11]) [ms]	Activity (Rattus norvegicus [12]) [ms]	Activity (Rattus norvegicus [13]) [ms]	Activity (Rattus norvegicus [14]) [min⁻¹]	Activity (Rattus norvegicus [15]) [ms]	Activity (Rattus norvegicus [17])	Activity (Rattus norvegicus [18])	Activity (Rattus norvegicus [19])	Activity (Rattus norvegicus [20])	also measured
CN1C(=O)N(CC(O)CN2CCN(c3ccccc3Cl)CC2)C(c2ccccc2)(c2ccccc2)C1=O.Cl (racemic)	483	6.32	60	279	303	72	17	60	16	60	16	76	278	83					Activity (Rattus norvegicus [3]): >50%; Activity (Rattus norvegicus [7]): >50%

From ChEMBL document CHEMBL2040780, “Antiarrhythmic properties of phenylpiperazine derivatives of phenytoin with α₁-adrenoceptor affinities” (Bioorg Med Chem, 2012)
